Bioassay records: PubChem BioAssay, Sanford-Burnham Center for Chemical Genomics
CXCR6 inh: inhibitors of human CXCR6 receptor; O00574; CHO-K1 PathHunter CXCR6 beta-arrestin, luminescence; inhibition, % at 20 µM; actives 0.36% (n = 360,000); AID 602244; in the data active means inhibition above about 34%, passing the limit was not always enough;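 further: antagonist mode with CXCL16 agonist at 10 nM final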
Target sequence (O00574 whole entry, looked up): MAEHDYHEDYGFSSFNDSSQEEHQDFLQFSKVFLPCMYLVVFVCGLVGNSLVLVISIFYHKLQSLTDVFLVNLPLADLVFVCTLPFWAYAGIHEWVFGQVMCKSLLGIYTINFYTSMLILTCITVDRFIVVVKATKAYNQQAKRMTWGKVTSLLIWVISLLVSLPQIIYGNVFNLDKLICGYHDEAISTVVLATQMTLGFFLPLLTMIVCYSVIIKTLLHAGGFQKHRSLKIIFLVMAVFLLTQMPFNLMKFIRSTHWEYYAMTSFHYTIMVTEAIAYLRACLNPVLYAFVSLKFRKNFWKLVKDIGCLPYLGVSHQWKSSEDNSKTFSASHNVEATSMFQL
CCR6 antag: antagonists of human CCR6 receptor; CHO-K1 CCR6 PathHunter beta-arrestin, luminescence, CCL20-stimulated; inhibition, % at 20 µM; actives 0.49% (n = 340,000); AID 493098;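 active means compounds whose inhibition of the agonist-driven luminescence signal at 20 µM reaches about 50%, limit read from the data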;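 further: cells stimulated with CCL20 at 14 nM final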
EBI2 block: antagonists of human EBI2 receptor; AID 651636; EBI2 beta-arrestin recruitment, luminescence, 7a,25-OHC stimulated; P32249; inhibition, % at 5 µM; actives 0.81% (n = 360,000); in the data active means inhibition above about 38%;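 further: enzyme fragment complementation signal reports receptor beta-arrestin coupling in cells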
APJ antagonist: blocks the human apelin receptor APJ; P35414; CHO-K1 APJ beta-arrestin complementation, luminescence; inhibition, % at 20 µM; actives 0.32% (n = 330,000); AID 2521;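 active means inhibition above about 40% at 20 µM, limit read from the data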;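 further: cells challenged with 10 nM apelin-13 agonist together with compound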
APJ agonist: agonists of human APJ apelin receptor; activation, % at 20 µM; CHO-K1 APJ PathHunter beta-arrestin, luminescence; 0% DMSO wells, 100% apelin; actives 0.11% (n = 330,000);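 active means activation more than six SD over the plate average, tested at 20 µM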
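Material: engineered CHO-K1 APJ arrestin reporter cells; amount: 1000 CHO-K1 reporter cells seeded per well; incubation: compound stimulation 90 min at 25 °C, detection 60 min; signal: luminescent beta-gal fragment complementation, chemiluminescent substrate; read-out basis: APJ agonist activity; controls: DMSO-only wells as negative, 10 nM Apelin-13 as positive control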
Numbers stand for hits; . = inactive; / = not tested or not shown. Shown are actives, neighbours in structure and some others; about 1.5% of the full set was active somewhere.

SMILES	CXCR6 inh	CCR6 antag	EBI2 block	APJ antagonist	APJ agonist
COc1cc2c(cc1OC)C(c1ccc(-c3ccc(Cl)c(Cl)c3)o1)=NCC2	.	.	66	.	.
CCC(=O)OCOc1ccc(/C=C2/CCC(CN(C)C)C2=O)cc1 (stereo not drawn)	82	90	.	/	/
COC(=O)/C=C1\OC(C2CC2)c2ccccc21 (stereo not drawn)	/	/	.	/	/
Cc1ccc(CCNc2ccc3ccccc3c2)cn1	.	.	.	.	.
CCOc1ccc2c(c1)C(=NNC(=O)c1ccncc1)c1cc(OCC)ccc1-2	.	.	.	57	.
CC(=O)Nc1cccc(C(=O)/C=C/c2ccc(/C=C/C(=O)c3cccc(NC(C)=O)c3)cc2)c1	/	/	/	.	.
CC1(C(=O)O)CCCN1C(=O)c1cccc(OC(F)(F)F)c1 (stereo not drawn)	.	/	.	/	/
CN(C)c1ccc(C=c2c3ccccc3n3c2c2c([n+]3C)CCCC2)cc1	45.1	.	.	/	/
O=C(O)c1cc(-c2ccc(/C=N/Nc3ccc([N+](=O)[O-])cn3)o2)ccc1Cl	.	50.7	.	/	/
COC(=O)c1cc2c(n1S(=O)(=O)c1ccc(C)cc1)C(=O)C(=O)c1[nH]cc(C(=O)OCc3ccccc3)c1-2	.	.	.	/	/
COc1ccc(-n2nc3c(N4CCC(C(=O)NCc5ccccc5C)CC4)nnc(C)c3c2C)cc1	.	51	.	.	.
O=C(Nc1ccc(Oc2c(F)c(F)c(F)c(F)c2F)cc1)OC1CCN2Cc3ccccc3N=C12 (stereo not drawn)	.	.	44	.	.
COc1ccc(NC(=S)NC(NC(=O)c2ccccc2Cl)C(Cl)(Cl)Cl)c([N+](=O)[O-])c1 (stereo not drawn)	.	56	.	.	.
CC(=O)NC(c1ccccc1)c1nc(/C=C/c2ccccc2)cs1 (stereo not drawn)	.	/	.	/	/
COc1ccc(C(=O)/C=C2/C(=O)Nc3ccccc32)c(OC)c1	.	.	80	.	.
Cc1c(N=C2C=CC(=O)c3ccccc32)c(=O)n(-c2ccccc2)n1C	.	75	.	/	/
Cc1ccc(C(=C2C3C=CC2C2C(=O)NC(=O)C32)c2ccc(C)cc2)cc1 (stereo not drawn)	.	54	.	.	.
CC(Nc1cccc2ccccc12)C(=O)N/N=C/c1ccc([N+](=O)[O-])cc1 (stereo not drawn)	.	.	.	.	.
Nc1nc2ccccc2cc1C(=O)NCCCCc1ccccc1	.	/	.	/	/
CCc1cc(C(=O)NC2CCCc3c2cnn3-c2ccc(F)cc2F)no1 (stereo not drawn)	.	/	.	/	/
O=C(Nc1ccc2c(c1)OCO2)c1ccccc1	.	.	.	.	.
Nc1c(O)ccc2c1C(=O)c1ccccc1C2=O	/	50	/	/	/
O=C(ONc1ccc(N=NC(=O)c2ccccc2O)cc1)c1ccccc1	.	56.3	.	.	.
COc1cc2nc(CN3CCN(S(=O)(=O)c4c(F)cccc4F)CC3)[nH]c(=O)c2cc1OC	.	.	.	.	.
CCCCn1c(N)c(N(CC(C)C)C(=O)CCNC(=O)c2ccc([N+](=O)[O-])cc2)c(=O)[nH]c1=O	.	.	.	.	.
SMILES	CXCR6 inh	CCR6 antag	EBI2 block	APJ antagonist	APJ agonist
Nc1nc2cc(Cl)c(Br)cc2o1	.	.	.	/	/
O=C(Oc1c(CN2CCOCC2)cc(Cl)c2cccnc12)c1ccccc1Cl	.	.	53	.	.
OC(c1ccccc1)c1nc(-c2ccc(F)c(Cl)c2)cs1 (stereo not drawn)	.	/	.	/	/
CCC(=O)NC(c1ccc(OC)c(OC)c1)c1cc(Cl)c2cccnc2c1O (stereo not drawn)	.	.	.	/	/
COC(=O)c1ccc(Cn2cc(Cl)cn2)o1	.	.	.	.	.
O=[N+]([O-])c1ccc2nc(NN=Cc3ccc(O)cc3)sc2c1	55	78	.	/	/
O=C1c2ccccc2C(=O)N1OS(=O)(=O)c1ccc(F)cc1	58	70	.	/	/
COc1ccc(NC(=O)/C(Cl)=C(/Cl)S(=O)(=O)Cc2ccccc2)cn1	.	.	61	/	/
Nc1c(S(=O)(=O)O)cc(NC(=O)c2ccccc2)c2c1C(=O)c1ccccc1C2=O	.	55	.	.	.
Cc1cc(C)nc(N/N=C/c2cc(Br)ccc2O)n1	44	.	.	.	.
O=c1ccc(N=Nc2ccccc2)ccc1O	.	66	.	/	/
CC(=O)Nc1ccc(S(=O)(=O)N[C@@H](C)C(=O)OCc2cc([N+](=O)[O-])cc3c2OCOC3)cc1	.	.	.	.	.
COc1ccc(C(=O)NC(C(=O)NCc2ccccn2)C(C)C)cc1 (stereo not drawn)	.	.	.	.	.
CN(C(=O)c1cccc(NC(=O)Cc2cccc([N+](=O)[O-])c2)c1)C1CC1	.	.	.	.	.
Cc1[nH]n(-c2ccccc2)c(=O)c1N=Nc1c(O)cc(S(=O)(=O)N(C)C)c2ccccc12	.	68	.	.	.
CCS(=O)(=O)c1ncc(Cl)c(C(=O)Nc2ccc(C)cc2)n1	.	.	52.6	.	.
COC(=O)/C=C1/N/C(=N\c2nc(C)cc(C)n2)N(c2ccc(Cl)cc2)C1=O	.	.	.	.	.
CCc1nc2ccc(C(=O)NCc3ccc4c(c3)OCO4)cn2c1N(C)Cc1ccc(OC)cc1	.	/	.	/	/
N#CC(C#N)=C(N)/C(C#N)=C/c1cc(O)c(O)c(O)c1	55	70	.	57	.
CC1CC(C)CN(c2nc3c(c(=O)n(C)c(=O)n3C)n2C)C1 (stereo not drawn)	.	.	.	.	.
N#C/C(=C\c1ccc(N2CCOCC2)o1)C(=O)NCCc1ccccc1	.	.	.	.	.
COC(=O)CN1C(=O)NC2(CCCc3ccccc32)C1=O (stereo not drawn)	.	.	.	.	.
COc1ccccc1C(=O)N/C(N)=N/c1nc2ccccc2o1	.	75	.	.	.
CCc1ccc(C(O)c2ncc(-c3ccc(Cl)cc3)[nH]2)cc1 (stereo not drawn)	.	/	.	/	/
O=C(N/N=C/c1cccc2nccnc12)c1ccncc1	.	.	.	.	.
SMILES	CXCR6 inh	CCR6 antag	EBI2 block	APJ antagonist	APJ agonist
COc1ccc(C2CCCN2C(=S)Nc2ccc(C)c(C)c2)cc1OC (stereo not drawn)	.	.	.	.	.
CC(=O)Nc1cccc(C(=O)/C=C/c2ccc(N(C)C)cc2)c1	.	.	43	.	.
O=C(Cn1cccc1C(=O)c1ccccc1)NCCc1ccccc1	.	.	.	.	.
C/C(=N\Nc1ncc(Cl)cc1Cl)c1ccccn1	50	.	56	/	/
O=C1C(SCCO)=C(SCCO)C(=O)c2ccccc21	103	108	.	.	.
Nc1cccc2c1C(=O)N(CCOc1ccccc1F)C2=O	.	.	.	.	.
COc1ccc(C(=O)/C=C/C(=O)N(CC(=O)NC2CCCCC2)Cc2cccs2)c(O)c1	72	92	.	.	.
